Measured values as given in ChEMBL document CHEMBL5712883, “RNA polymerase II stalling promotes nucleosome occlusion and pTEFb recruitment to drive immortalization by Epstein-Barr virus” (PLoS Pathog, 2011).
Calls of active or inactive are those of the source. The rule behind the calls is not given here.

Key:
Assay type in all cases: cell-based
[1] = target: T1, CDK9/cyclin T1 (Homo sapiens) (UniProt O60563+P50750); assay: Inhibition of CDK9/Cyclin T1 in human Mutu-3 cells assessed as reduction in BRD4 at +1564 distal EBV genome region at 500 nM incubated for 2 hrs by CHIP assay
[2] = target: T1, CDK9/cyclin T1 (Homo sapiens); assay: Inhibition of CDK9/Cyclin T1 in human Mutu-3 cells assessed as effect on cp-pre-initiation complex assembly at +38828 distal EBV genome region at 500 nM incubated for 2 hrs by CHIP assay
[3] = target: T1, CDK9/cyclin T1 (Homo sapiens); assay: Inhibition of CDK9/Cyclin T1 in human Mutu-3 cells assessed as reduction in H4 histone acetylation at +574 distal EBV genome region at 500 nM incubated for 2 hrs by CHIP assay
[4] = target: T1, CDK9/cyclin T1 (Homo sapiens); assay: Inhibition of CDK9/Cyclin T1 in human Mutu-3 cells assessed as reduction in BRD4 at +574 distal EBV genome region at 500 nM incubated for 2 hrs by CHIP assay
[5] = target: T1, CDK9/cyclin T1 (Homo sapiens); assay: Inhibition of CDK9/Cyclin T1 in human Mutu-3 cells assessed as decrease in Cp-initiated EBNA 1 transcription at 25 to 50 uM incubated for 24 hrs by Q-PCR analysis; conditions: dose 25-50 µM
Summary of the method: (§1)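 Mutu III cells seeded at 5×10^5 cells/ml and given DRB or flavopiridol at the stated concentrations, with DMSO as control, for 24 hrs. cDNA was made from 10^5 cells with a cells-to-Ct SYBR kit. Q-PCR used cDNA-specific EBNA 2, EBNA 1 (YUK) or LMP1 primers, with actin as endogenous control, and was analysed by relative quantification (ddCt) against 24 hr control samples.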

[6] = target: T1, CDK9/cyclin T1 (Homo sapiens); assay: Inhibition of CDK9/Cyclin T1 in human Mutu-3 cells assessed as reduction in H4 histone acetylation at +2238 distal EBV genome region at 500 nM incubated for 2 hrs by CHIP assay
[7] = target: T1, CDK9/cyclin T1 (Homo sapiens); assay: Inhibition of CDK9/Cyclin T1 in human Mutu-3 cells assessed as reduction in H3 histone acetylation at -317 distal EBV genome region at 500 nM incubated for 2 hrs by CHIP assay
[8] = target: T1, CDK9/cyclin T1 (Homo sapiens); assay: Inhibition of CDK9/Cyclin T1 in human B cell transfected with EBV assessed as reduction in RNA pol II C-terminal domain phosphorylation on serine 5 at +50024 distal EBV genome region at 500 nM incubated for 2 hrs in presence of beta-estradiol by CHIP assay
[9] = target: T1, CDK9/cyclin T1 (Homo sapiens); assay: Inhibition of CDK9/Cyclin T1 in human Mutu-3 cells assessed as reduction in RNA pol II C-terminal domain phosphorylation on serine 5 at -208 distal EBV genome region at 500 nM incubated for 2 hrs by CHIP assay
[10] = target: T1, CDK9/cyclin T1 (Homo sapiens); assay: Inhibition of CDK9/Cyclin T1 in human Mutu-3 cells assessed as effect on cp-pre-initiation complex assembly at +38667 distal EBV genome region at 500 nM incubated for 2 hrs by CHIP assay
[11] = target: T1, CDK9/cyclin T1 (Homo sapiens); assay: Inhibition of CDK9/Cyclin T1 in human Mutu-3 cells assessed as reduction in H4 histone acetylation at +1564 distal EBV genome region at 500 nM incubated for 2 hrs by CHIP assay
[12] = target: T1, CDK9/cyclin T1 (Homo sapiens); assay: Inhibition of CDK9/Cyclin T1 in human Mutu-3 cells assessed as decrease in Cp-initiated EBNA 2 transcription at 25 to 50 uM incubated for 24 hrs by Q-PCR analysis; conditions: dose 25-50 µM; summary of the method: as §1
[13] = target: T1, CDK9/cyclin T1 (Homo sapiens); assay: Inhibition of CDK9/Cyclin T1 in human B cell transfected with EBV assessed as reduction in RNA pol II C-terminal domain phosphorylation on serine 5 at +59014 distal EBV genome region at 500 nM incubated for 2 hrs in presence of beta-estradiol by CHIP assay
[14] = target: T1, CDK9/cyclin T1 (Homo sapiens); assay: Inhibition of CDK9/Cyclin T1 in human Mutu-3 cells assessed as decrease in Cp-initiated LMP1 transcription at 25 to 50 uM incubated for 24 hrs by Q-PCR analysis; conditions: dose 25-50 µM; summary of the method: as §1
[15] = target: T1, CDK9/cyclin T1 (Homo sapiens); assay: Inhibition of CDK9/Cyclin T1 in human B cell transfected with EBV assessed as reduction in RNA pol II C-terminal domain phosphorylation on serine 5 at +75615 distal EBV genome region at 500 nM incubated for 2 hrs in presence of beta-estradiol by CHIP assay
[16] = target: T1, CDK9/cyclin T1 (Homo sapiens); assay: Inhibition of CDK9/Cyclin T1 in human Mutu-3 cells assessed as reduction in H3 histone acetylation at +1564 distal EBV genome region at 500 nM incubated for 2 hrs by CHIP assay
[17] = target: T1, CDK9/cyclin T1 (Homo sapiens); assay: Inhibition of CDK9/Cyclin T1 in human Mutu-3 cells assessed as reduction in H3 histone acetylation at +34 distal EBV genome region at 500 nM incubated for 2 hrs by CHIP assay
[18] = target: T1, CDK9/cyclin T1 (Homo sapiens); assay: Inhibition of CDK9/Cyclin T1 in human B cell transfected with EBV assessed as reduction in RNA pol II C-terminal domain phosphorylation on serine 5 at +295 distal EBV genome region at 500 nM incubated for 2 hrs in presence of beta-estradiol by CHIP assay
[19] = target: T1, CDK9/cyclin T1 (Homo sapiens); assay: Inhibition of CDK9/Cyclin T1 in human Mutu-3 cells assessed as effect on cp-pre-initiation complex assembly at +30896 distal EBV genome region at 500 nM incubated for 2 hrs by CHIP assay
[20] = target: T1, CDK9/cyclin T1 (Homo sapiens); assay: Inhibition of CDK9/Cyclin T1 in human Mutu-3 cells assessed as increase in fold change pTEFb/Brd4 complex
[21] = target: T1, CDK9/cyclin T1 (Homo sapiens); assay: Inhibition of CDK9/Cyclin T1 in human Mutu-3 cells assessed as effect on cp-pre-initiation complex assembly at -208 distal EBV genome region at 500 nM incubated for 2 hrs by CHIP assay
[22] = target: T1, CDK9/cyclin T1 (Homo sapiens); assay: Inhibition of CDK9/Cyclin T1 in human Mutu-3 cells assessed as reduction in H4 histone acetylation at +34 distal EBV genome region at 500 nM incubated for 2 hrs by CHIP assay
[23] = target: T1, CDK9/cyclin T1 (Homo sapiens); assay: Inhibition of CDK9/Cyclin T1 in human HeLa cells stably transfected Flag-tagged CDK9 assessed as increase in fold change pTEFb/Brd4 complex at 1 mM by western analysis
[24] = target: T1, CDK9/cyclin T1 (Homo sapiens); assay: Inhibition of CDK9/Cyclin T1 in human Mutu-3 cells assessed as reduction in BRD4 at +34 distal EBV genome region at 500 nM incubated for 2 hrs by CHIP assay
[25] = target: T1, CDK9/cyclin T1 (Homo sapiens); assay: Inhibition of CDK9/Cyclin T1 in human Mutu-3 cells assessed as reduction in H3 histone acetylation at +2238 distal EBV genome region at 500 nM incubated for 2 hrs by CHIP assay
[26] = target: T1, CDK9/cyclin T1 (Homo sapiens); assay: Inhibition of CDK9/Cyclin T1 in human Mutu-3 cells assessed as reduction in BRD4 at +2238 distal EBV genome region at 500 nM incubated for 2 hrs by CHIP assay
[27] = target: T1, CDK9/cyclin T1 (Homo sapiens); assay: Inhibition of CDK9/Cyclin T1 in human B cell transfected with EBV assessed as reduction in RNA pol II C-terminal domain phosphorylation on serine 5 at +30896 distal EBV genome region at 500 nM incubated for 2 hrs in presence of beta-estradiol by CHIP assay
[28] = target: T1, CDK9/cyclin T1 (Homo sapiens); assay: Inhibition of CDK9/Cyclin T1 in human Mutu-3 cells assessed as reduction in RNA pol II C-terminal domain phosphorylation on serine 5 at +30896 distal EBV genome region at 500 nM incubated for 2 hrs by CHIP assay
[29] = target: T1, CDK9/cyclin T1 (Homo sapiens); assay: Inhibition of CDK9/Cyclin T1 in human Mutu-3 cells assessed as reduction in RNA pol II C-terminal domain phosphorylation on serine 5 at W repeat EBV genome region at 500 nM incubated for 2 hrs by CHIP assay
[30] = target: T1, CDK9/cyclin T1 (Homo sapiens); assay: Inhibition of CDK9/Cyclin T1 in human Mutu-3 cells assessed as effect on cp-pre-initiation complex assembly at +48 distal EBV genome region at 500 nM incubated for 2 hrs by CHIP assay
[31] = target: T1, CDK9/cyclin T1 (Homo sapiens); assay: Inhibition of CDK9/Cyclin T1 in human Mutu-3 cells assessed as reduction in RNA pol II C-terminal domain phosphorylation on serine 5 at +38828 distal EBV genome region at 500 nM incubated for 2 hrs by CHIP assay
[32] = target: T1, CDK9/cyclin T1 (Homo sapiens); assay: Inhibition of CDK9/Cyclin T1 in human B cell transfected with EBV assessed as reduction in RNA pol II C-terminal domain phosphorylation on serine 5 at +48 distal EBV genome region at 500 nM incubated for 2 hrs in presence of beta-estradiol by CHIP assay
[33] = target: T1, CDK9/cyclin T1 (Homo sapiens); assay: Inhibition of CDK9/Cyclin T1 in human Mutu-3 cells assessed as reduction in H4 histone acetylation at -317 distal EBV genome region at 500 nM incubated for 2 hrs by CHIP assay
[34] = target: T1, CDK9/cyclin T1 (Homo sapiens); assay: Inhibition of CDK9/Cyclin T1 in human B cell transfected with EBV assessed as reduction in RNA pol II C-terminal domain phosphorylation on serine 5 at +40493 distal EBV genome region at 500 nM incubated for 2 hrs in presence of beta-estradiol by CHIP assay
[35] = target: T1, CDK9/cyclin T1 (Homo sapiens); assay: Inhibition of CDK9/Cyclin T1 in human B cell transfected with EBV assessed as reduction in RNA pol II C-terminal domain phosphorylation on serine 5 at -208 distal EBV genome region at 500 nM incubated for 2 hrs in presence of beta-estradiol by CHIP assay
[36] = target: T1, CDK9/cyclin T1 (Homo sapiens); assay: Inhibition of CDK9/Cyclin T1 in human Mutu-3 cells assessed as reduction in RNA pol II C-terminal domain phosphorylation on serine 5 at +38667 distal EBV genome region at 500 nM incubated for 2 hrs by CHIP assay
[37] = target: T1, CDK9/cyclin T1 (Homo sapiens); assay: Inhibition of CDK9/Cyclin T1 in human Mutu-3 cells assessed as reduction in BRD4 at -317 distal EBV genome region at 500 nM incubated for 2 hrs by CHIP assay
[38] = target: T1, CDK9/cyclin T1 (Homo sapiens); assay: Inhibition of CDK9/Cyclin T1 in human Mutu-3 cells assessed as reduction in RNA pol II C-terminal domain phosphorylation on serine 5 at +295 distal EBV genome region at 500 nM incubated for 2 hrs by CHIP assay
[39] = target: T1, CDK9/cyclin T1 (Homo sapiens); assay: Inhibition of CDK9/Cyclin T1 in human Mutu-3 cells assessed as effect on cp-pre-initiation complex assembly at +295 distal EBV genome region at 500 nM incubated for 2 hrs by CHIP assay
[40] = target: T1, CDK9/cyclin T1 (Homo sapiens); assay: Inhibition of CDK9/Cyclin T1 in human Mutu-3 cells assessed as reduction in RNA pol II C-terminal domain phosphorylation on serine 5 at +48 distal EBV genome region at 500 nM incubated for 2 hrs by CHIP assay
[41] = target: T1, CDK9/cyclin T1 (Homo sapiens); assay: Inhibition of CDK9/Cyclin T1 in human Mutu-3 cells assessed as reduction in H3 histone acetylation at +574 distal EBV genome region at 500 nM incubated for 2 hrs by CHIP assay

SMILES: OC[C@H]1O[C@@H](n2cnc3cc(Cl)c(Cl)cc32)[C@H](O)[C@@H]1O
- inhibition [1]: Active
- inhibition [2]: inactive
- inhibition [3]: Active
- inhibition [4]: Active
- inhibition [5]: Active
- inhibition [6]: Active
- inhibition [7]: Active
- inhibition [8]: Active
- inhibition [9]: Active
- inhibition [10]: inactive
- inhibition [11]: Active
- inhibition [12]: Active
- inhibition [13]: Active
- inhibition [14]: inactive
- inhibition [15]: Active
- inhibition [16]: Active
- inhibition [17]: Active
- inhibition [18]: Active
- inhibition [19]: inactive
- fold change (FC) [20]: 2
- inhibition [21]: inactive
- inhibition [22]: Active
- fold change (FC) [23]: 2
- inhibition [24]: Active
- inhibition [25]: Active
- inhibition [26]: Active
- inhibition [27]: Active
- inhibition [28]: Active
- inhibition [29]: Active
- inhibition [30]: inactive
- inhibition [31]: Active
- inhibition [32]: Active
- inhibition [33]: Active
- inhibition [34]: Active
- inhibition [35]: Active
- inhibition [36]: Active
- inhibition [37]: Active
- inhibition [38]: Active
- inhibition [39]: inactive
- inhibition [40]: Active
- inhibition [41]: Active
